Activity calls are given as the source filed them. The calls are words filed in the database; no cut-off is given here.
Legend:
MDA-MB-468 [1] = experiment: Induction of cell death in human MDA-MB-468 cells at EC80 concentration after 3 to 6 days by DAPI staining based flow cytometry; assay type: functional
Outline: (§1)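 Compounds given at approximately EC80 (taken from the cell's own dose-response data) for 3 to 6 days depending on line. Floating and trypsinized adherent cells were pooled, washed 3–5 times in warm PBS, and stained with DAPI (1/10,000) in PBS with 4% FBS on ice. Flow cytometry counted 10 000 cells per gate: dead = DAPI+, senescent = SSC+ DAPI−. Duplicate experiments, mean ± SEM.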

MDA-MB-468 [2] = experiment: Induction of senescence in human MDA-MB-468 cells at EC80 concentration after 3 to 6 days by DAPI staining based flow cytometry; assay type: functional; outline: as §1
HEY [3] = experiment: Induction of senescence in human HEY cells at EC80 concentration after 3 to 6 days by DAPI staining based flow cytometry; assay type: functional; outline: as §1
Bos taurus = organism: Bos taurus; experiment: Induction of bovine brain tubulin alpha polymerization assessed as alpha tubulin expression by measuring pellet/supernatant and pellet fraction level at 3 uM after 1 hr by immunoblot method (reference value: 10.4%)
Outline: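 Purified bovine brain tubulin incubated 30 min at 37 °C with 3 μM compound in MEM–glycerol buffer, 2 mM GTP, pH 6.9. Spun at 120000g, 37 °C, 1 h. Supernatant and SDS-solubilized pellet run on SDS-PAGE, α-tubulin quantified by Western blot, % polymerized calculated as P/(S + P).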

HEY [4] = experiment: Induction of senescence in human HEY cells assessed as increase in IL-8 mRNA expression level at EC80 concentration after 6 days by qRT-PCR analysis; assay type: functional, cell-based
Outline: (§2)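 Cells treated 6 days at EC80 doses (derived from dose-response data) and analysed for SASP transcripts by qRT-PCR. Expression was normalised to cyclophilin B and expressed relative to vehicle-treated asynchronous cells. Bars are mean ± SEM (n = 2).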

Hs-578T [5] = experiment: Induction of senescence in human Hs578T cells at EC80 concentration after 3 to 6 days by DAPI staining based flow cytometry; assay type: functional; outline: as §1
BT-549 [6] = experiment: Induction of senescence in human BT549 cells at EC80 concentration after 3 to 6 days by DAPI staining based flow cytometry; assay type: functional; outline: as §1
HEY [7] = experiment: Induction of senescence in human HEY cells assessed as increase in PAI1 mRNA expression level at EC80 concentration after 6 days by qRT-PCR analysis; assay type: functional, cell-based; outline: as §2
BT-549 [8] = experiment: Induction of cell death in human BT549 cells at EC80 concentration after 3 to 6 days by DAPI staining based flow cytometry; assay type: functional; outline: as §1
Hs-578T [9] = experiment: Induction of cell death in human Hs578T cells at EC80 concentration after 3 to 6 days by DAPI staining based flow cytometry; assay type: functional; outline: as §1
HEY [10] = experiment: Induction of senescence in human HEY cells assessed as increase in CXCL1 mRNA expression level at EC80 concentration after 6 days by qRT-PCR analysis; assay type: functional, cell-based; outline: as §2
MDA-MB-157 = experiment: Antiproliferative activity against human MDA-MB-157 cells after 3 to 7 days by SRB assay; assay type: functional, cell-based
Outline: (§3)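 Sulforhodamine B total-protein read-out on adherent cells maintained in RPMI with 10% FBS. Seeding was 900–4000 cells per well depending on line, with 24 h allowed for attachment. Six replicate wells per concentration, exposure for three cell doublings (3 to 7 days); DMSO final below 0.01%. Logistic sigmoidal fit by nonlinear least squares gave EC50, EMax and AUC; experiments repeated at least three times.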

MCF7 = experiment: Antiproliferative activity against human MCF7 cells after 3 to 7 days by SRB assay; assay type: functional, cell-based; outline: as §3
HCC1143 = experiment: Antiproliferative activity against human HCC1143 cells after 3 to 7 days by SRB assay; assay type: functional, cell-based; outline: as §3
A549 = experiment: Antiproliferative activity against human A549 cells after 3 to 7 days by SRB assay; assay type: functional, cell-based; outline: as §3
BT-20 = experiment: Antiproliferative activity against human BT20 cells after 3 to 7 days by SRB assay; assay type: functional, cell-based; outline: as §3
HEY [11] = experiment: Antiproliferative activity against human HEY cells after 3 to 7 days by SRB assay; assay type: functional, cell-based; outline: as §3
MDA-MB-468 [12] = experiment: Induction of senescence in human MDA-MB-468 cells assessed as increase in PAI1 mRNA expression level at EC80 concentration after 6 days by qRT-PCR analysis; assay type: functional, cell-based; outline: as §2
MDA-MB-468 [13] = experiment: Induction of senescence in human MDA-MB-468 cells assessed as increase in IL-8 mRNA expression level at EC80 concentration after 6 days by qRT-PCR analysis; assay type: functional, cell-based; outline: as §2
BT-549 [14] = experiment: Antiproliferative activity against human BT549 cells after 3 to 7 days by SRB assay; assay type: functional, cell-based; outline: as §3
Hs-578T [15] = experiment: Antiproliferative activity against human Hs578T cells after 3 to 7 days by SRB assay; assay type: functional, cell-based; outline: as §3
MDA-MB-468 [16] = experiment: Antiproliferative activity against human MDA-MB-468 cells after 3 to 7 days by SRB assay; assay type: functional, cell-based; outline: as §3
MDA-MB-468 [17] = experiment: Induction of senescence in human MDA-MB-468 cells assessed as increase in CXCL1 mRNA expression level at EC80 concentration after 6 days by qRT-PCR analysis; assay type: functional, cell-based; outline: as §2

| Activity (Bos taurus) | SMILES | Activity (MDA-MB-468 [1]) | Activity (MDA-MB-468 [2]) | Activity (HEY [3]) | Activity (HEY [4]) | Activity (Hs-578T [5]) | Activity (BT-549 [6]) | Activity (HEY [7]) | Activity (BT-549 [8]) | Activity (Hs-578T [9]) | Activity (HEY [10]) | Activity (MDA-MB-157) | Activity (MCF7) | Activity (HCC1143) | Activity (A549) | Activity (BT-20) | Activity (HEY [11]) | Activity (MDA-MB-468 [12]) | Activity (MDA-MB-468 [13]) | Activity (BT-549 [14]) | further results |
| --- | --- | --- | --- | --- | --- | --- | --- | --- | --- | --- | --- | --- | --- | --- | --- | --- | --- | --- | --- | --- | --- |
| 54.6% | C=C/C=C\[C@H](C)[C@H](OC(=O)NCCNC(=O)c1ccc(N=[N+]=[N-])cc1)[C@@H](C)[C@H](O)[C@@H](C)C/C(C)=C\[C@H](C)[C@@H](O)[C@@H](C)/C=C\[C@@H](O)C[C@@H]1OC(=O)[C@H](C)[C@@H](O)[C@H]1C | Active | <10% | 10 - 15% | Active | 15 - 18% | <10% | Active | Active | inactive | Active | – | – | – | – | – | – | – | – | – | – |
| 60% | C=C/C=C\[C@H](C)[C@H](OC(=O)NCCCNC(=O)c1cccc(N=[N+]=[N-])c1)[C@@H](C)[C@H](O)[C@@H](C)C/C(C)=C\[C@H](C)[C@@H](O)[C@@H](C)/C=C\[C@@H](O)C[C@@H]1OC(=O)[C@H](C)[C@@H](O)[C@H]1C | Active | <10% | 10 - 15% | Active | 15 - 18% | <10% | Active | Active | inactive | Active | Active | Active | Active | Active | Active | Active | Active | Active | Active | Activity (Hs-578T [15]): Active; Activity (MDA-MB-468 [16]): Active; Activity (MDA-MB-468 [17]): Active |
| 52.2% | C=C/C=C\[C@H](C)[C@H](OC(=O)NCCCCNC(=O)c1ccc(N=[N+]=[N-])cc1)[C@@H](C)[C@H](O)[C@@H](C)C/C(C)=C\[C@H](C)[C@@H](O)[C@@H](C)/C=C\[C@@H](O)C[C@@H]1OC(=O)[C@H](C)[C@@H](O)[C@H]1C | Active | <10% | 10 - 15% | Active | 15 - 18% | <10% | Active | Active | inactive | Active | – | – | – | – | – | – | – | – | – | – |
| 56.1% | C=C/C=C\[C@H](C)[C@H](OC(=O)NCCCNC(=O)c1ccc(C2(C(F)(F)F)N=N2)cc1)[C@@H](C)[C@H](O)[C@@H](C)C/C(C)=C\[C@H](C)[C@@H](O)[C@@H](C)/C=C\[C@@H](O)C[C@@H]1OC(=O)[C@H](C)[C@@H](O)[C@H]1C | Active | <10% | 10 - 15% | Active | 15 - 18% | <10% | Active | Active | inactive | Active | Active | Active | Active | Active | Active | Active | Active | Active | Active | Activity (Hs-578T [15]): Active; Activity (MDA-MB-468 [16]): Active; Activity (MDA-MB-468 [17]): Active |
